The source made the active and inactive calls. The rule behind the calls is not given here.
Experiments:
[1] = molecular target: T1, PPARgamma2 (peroxisome proliferator-activated receptor gamma) (Homo sapiens, UniProt P37231); assay: Transactivation activity at human PPARgamma2 cotransfected with PPRE X3-TK-luc in human HEK293 cells incubated for 24 hrs by luciferase reporter gene assay relative to rosiglitazone; format: cell-based
T1 sequence (P37231 whole entry): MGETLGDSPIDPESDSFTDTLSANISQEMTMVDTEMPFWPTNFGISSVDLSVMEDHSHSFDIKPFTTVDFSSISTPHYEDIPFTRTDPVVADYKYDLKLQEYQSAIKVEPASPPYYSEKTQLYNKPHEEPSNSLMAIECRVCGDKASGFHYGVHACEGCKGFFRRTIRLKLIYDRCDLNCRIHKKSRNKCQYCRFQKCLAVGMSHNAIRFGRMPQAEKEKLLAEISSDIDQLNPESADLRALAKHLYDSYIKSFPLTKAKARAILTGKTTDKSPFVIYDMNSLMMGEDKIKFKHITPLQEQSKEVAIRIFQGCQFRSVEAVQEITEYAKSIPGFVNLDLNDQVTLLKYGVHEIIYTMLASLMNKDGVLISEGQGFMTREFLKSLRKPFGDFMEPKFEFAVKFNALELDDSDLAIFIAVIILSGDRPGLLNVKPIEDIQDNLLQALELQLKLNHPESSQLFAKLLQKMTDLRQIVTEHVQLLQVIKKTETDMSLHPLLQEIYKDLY
Outline: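 HEK-293 cells grown in DMEM with 4.5 g/liter glucose and 10% bovine calf serum at 37°C, 5% CO₂. Co-transfected with human PPARγ2 plasmid and PPRE X3-TK-luc, then left 16 h. Compounds at 100 to 0.001 μM (10-fold steps), 0.1% DMSO final, for 24 h. Lysate luciferase read by luminescence.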

[2] = molecular target: T2, Peroxisome proliferator-activated receptor gamma (Homo sapiens, UniProt P37231); assay: Displacement of fluormone PPAR green tracer ligand from recombinant GST-tagged PPARgamma ligand binding domain (unknown origin) incubated for 4 hrs by competitive fluorescence polarization binding assay
T2 sequence (P37231 whole entry): T1 sequence (P37231 whole entry)

[3] = molecular target: T3, Peroxisome proliferator-activated receptor gamma (Mus musculus) (UniProt P37238); assay: Partial agonist activity at PPARgamma in mouse 3T3-L1 cells assessed as decrease in PPARgamma S273 phosphorylation at 10 uM preincubated for 24 hrs followed by TNFalpha stimulation for 3 hrs by Western blotting analysis
T3 sequence (whole entry): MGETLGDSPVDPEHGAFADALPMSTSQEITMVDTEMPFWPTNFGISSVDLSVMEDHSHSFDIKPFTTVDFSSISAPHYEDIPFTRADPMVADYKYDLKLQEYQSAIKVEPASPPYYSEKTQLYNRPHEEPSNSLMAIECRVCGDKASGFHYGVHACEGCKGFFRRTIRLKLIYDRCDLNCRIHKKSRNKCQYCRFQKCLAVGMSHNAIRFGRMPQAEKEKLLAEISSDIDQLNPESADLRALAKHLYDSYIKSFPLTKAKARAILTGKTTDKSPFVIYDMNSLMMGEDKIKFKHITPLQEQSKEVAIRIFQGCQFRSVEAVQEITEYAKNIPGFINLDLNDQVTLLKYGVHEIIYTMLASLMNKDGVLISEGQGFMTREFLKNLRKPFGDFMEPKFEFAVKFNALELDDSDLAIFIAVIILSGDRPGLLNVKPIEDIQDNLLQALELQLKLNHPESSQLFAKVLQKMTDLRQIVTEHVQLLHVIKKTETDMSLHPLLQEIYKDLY

[4] = molecular target: T4, Peroxisome proliferator-activated receptor gamma (Mus musculus, UniProt P37238); assay: Induction of PPARgamma-mediated adipogenesis in mouse 3T3L1 cells assessed as upregulation of FABP4 mRNA expression at 10 uM by qRT-PCR analysis; format: cell-based
T4 sequence (P37238 whole entry): T3 sequence (whole entry)
Outline: (§1)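 Confluent 3T3-L1 cells were differentiated in 10% FBS/DMEM with 0.5 mmol/L IBMX, 1 μmol/L dexamethasone and 10 μg/mL insulin plus compounds (10 μM) for 48 h, then 10 μg/mL insulin alone for another 48 h. RNA was extracted and analyzed by qRT-PCR (35 cycles). Relative mRNA was calculated by ΔΔCt normalized to TBP.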

[5] = molecular target: T4, Peroxisome proliferator-activated receptor gamma; assay: Induction of PPARgamma-mediated adipogenesis in mouse 3T3L1 cells assessed as upregulation of LPL mRNA expression at 10 uM by qRT-PCR analysis; format: cell-based; outline: as §1
[6] = molecular target: T4, Peroxisome proliferator-activated receptor gamma; assay: Induction of PPARgamma-mediated adipogenesis in mouse 3T3L1 cells assessed as increase in cell differentiation at 10 uM compound treatment renewed every 2 days and measured on day 7 by Oil-red O staining based assay; conditions: 48 h
Outline: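 3T3-L1 cells were induced with DMEM/10% FBS containing 1 μg/ml insulin, 1 μM dexamethasone and 0.5 mM IBMX plus compounds (10 μM) for 48 h. They were then kept in maintenance DMEM/10% FBS with compounds, with medium renewed every 2 days. At day 7 cells were fixed in 4% formaldehyde for 30 min and stained with 0.3% Oil Red O for 1 h at 37 °C. Lipid droplets were viewed by microscopy; DMSO 0.1% final.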

[7] = molecular target: T4, Peroxisome proliferator-activated receptor gamma; assay: Induction of PPARgamma-mediated adipogenesis in mouse 3T3L1 cells assessed as upregulation of Glut4 mRNA expression at 10 uM by qRT-PCR analysis; format: cell-based; outline: as §1
[8] = molecular target: T3, Peroxisome proliferator-activated receptor gamma (Mus musculus); assay: Partial agonist activity at PPARgamma in mouse 3T3-L1 cells assessed as decrease in PPARgamma S273 phosphorylation by measuring upregulation of adipsin mRNA expression at 10 uM by qRT-PCR analysis; format: cell-based
[9] = molecular target: T5, Peroxisome proliferator-activated receptor gamma (Homo sapiens) (UniProt P37231); assay: Potency index, ratio of UHC1 IC50 to compound IC50 for displacement of fluormone PPAR green tracer ligand from recombinant GST-tagged PPARgamma ligand binding domain (unknown origin) incubated for 4 hrs by competitive fluorescence polarization binding assay
T5 sequence (whole entry): T1 sequence (P37231 whole entry)

[10] = molecular target: T3, Peroxisome proliferator-activated receptor gamma (Mus musculus); assay: Partial agonist activity at PPARgamma in mouse 3T3L1 cells assessed as decrease in PPARgamma S273 phosphorylation by measuring upregulation of Car3 mRNA expression at 10 uM by qRT-PCR analysis; format: cell-based
[11] = molecular target: T3, Peroxisome proliferator-activated receptor gamma (Mus musculus); assay: Partial agonist activity at PPARgamma in mouse 3T3-L1 cells assessed as decrease in PPARgamma S273 phosphorylation by measuring upregulation of adiponectin mRNA expression at 10 uM by qRT-PCR analysis; format: cell-based

Molecule COc1ccc(OC)c(CNC(=O)c2ccc3c(c2)c(C)c(C)n3Cc2cccc(C(F)(F)F)c2)c1 has an Emax at 24 h [1] of 27%, an IC50 [2] of 48 nM and a Ki [2] of 38 nM.

Cc1c(C)n(Cc2ccc(-c3ccccc3C(=O)O)cc2)c2ccc(C(=O)NCc3cccnc3)cc12 was tested, and the inhibition [3] was “Active”, the Emax at 24 h [1] was 45% and the IC50 [2] was 536 nM. The Ki [2] was 440 nM.

Work on Cc1c(C)n(Cc2ccc(-c3ccccc3C(=O)O)cc2)c2ccc(C(=O)NC3CCNCC3)cc12 yielded an Emax at 24 h [1] of 17%, an IC50 [2] of 41300 nM and a Ki [2] of 32200 nM.

Molecule Cc1c(C)n(Cc2cccc(C(F)(F)F)c2)c2ccc(C(=O)NCc3ccccn3)cc12 has an Emax at 24 h [1] of 59%, an IC50 [2] of 185 nM and a Ki [2] of 144 nM.

With Cc1c(C)n(Cc2ccc(-c3ccccc3C(=O)O)cc2)c2ccc(C(=O)NCC3CCNCC3)cc12 the Emax at 24 h [1] was 11%, the IC50 [2] was 12100 nM and the Ki [2] was 9460 nM.

CN(CCOc1ccc(CC2SC(=O)NC2=O)cc1)c1ccccn1 (configuration not stated) [ROSIGLITAZONE] was tested, and the inhibition [3] was “Active”, the Activity [4] was “Active” and the Activity [5] was “Active”. For the same molecule, the Activity [6] was “Active” and the Activity [7] was “Active”.

COc1cc(CNC(=O)c2ccc3c(c2)c(C)c(C)n3Cc2ccc(-c3ccccc3C(=O)O)cc2)ccc1O was tested, and the inhibition [3] was “Active”, the Emax at 24 h [1] was 15% and the Activity [4] was “Active”. The Activity [8] was “Active”, the Activity [5] was “Active” and the Ratio IC50 [9] was > 30. The IC50 [2] was 17 nM, the Ki [2] was 13 nM and the Activity [10] was “Active”. The Activity [11] was “Active” and the Activity [7] was “Active”.

Cc1c(C)n(Cc2ccc(-c3ccccc3C(=O)O)cc2)c2ccc(C(=O)NCc3ccc(S(N)(=O)=O)cc3)cc12 gave an Emax at 24 h [1] of 0%, an IC50 [2] of 312 nM and a Ki [2] of 244 nM.

Cc1c(C)n(Cc2ccc(-c3ccccc3C(=O)O)cc2)c2ccc(C(=O)O)cc12 was tested, and the Emax at 24 h [1] was 16%, the IC50 [2] was 4870 nM and the Ki [2] was 3800 nM.

Cc1c(C)n(Cc2ccc(-c3ccccc3C(=O)O)cc2)c2ccc(C(=O)NCc3ccccn3)cc12 was tested, and the Emax at 24 h [1] was 15%, the IC50 [2] was 34 nM and the Ki [2] was 27 nM.

For Cc1c(C)n(Cc2cccc(C(F)(F)F)c2)c2ccc(C(=O)NCc3ccc4c(c3)OCO4)cc12, the Emax at 24 h [1] was 32% and the IC50 [2] was 16 nM.

For Cc1c(C)n(Cc2ccc(-c3ccccc3C(=O)O)cc2)c2ccc(C(=O)NCCc3ccc(O)cc3)cc12, the Emax at 24 h [1] was 31%, the IC50 [2] was 48 nM and the Ki [2] was 38 nM.

Work on COc1cc(CNC(=O)c2ccc3c(c2)c(C)c(C)n3Cc2cccc(C(F)(F)F)c2)ccc1O yielded an Emax at 24 h [1] of 46% and an IC50 [2] of 10 nM.

Cc1c(C)n(Cc2cccc(C(F)(F)F)c2)c2ccc(C(=O)N[C@@H](Cc3ccc(O)cc3)C(=O)O)cc12 gave an Emax at 24 h [1] of 44%, an IC50 [2] of 346 nM and a Ki [2] of 270 nM.

In the case of Cc1c(C)n(Cc2ccc(-c3ccccc3C(=O)O)cc2)c2ccc(C(=O)NCc3ccc4c(c3)OCO4)cc12, the Emax at 24 h [1] is reported as 36%, the IC50 [2] is reported as 15 nM and the Ki [2] is reported as 12 nM.

Cc1c(C)n(Cc2ccc(-c3ccccc3C(=O)O)cc2)c2ccc(C(=O)NCc3cccc(OCC(=O)O)c3)cc12 showed an Emax at 24 h [1] of 56%, an IC50 [2] of 66 nM and a Ki [2] of 52 nM.

— ChEMBL document CHEMBL4359926, “Design, synthesis, and evaluation of potent novel peroxisome proliferator-activated receptor γ indole partial agonists” (Bioorg Med Chem Lett, 2019)
